Measurements taken from ChEMBL document CHEMBL4196021, “Targeting G-quadruplex DNA structures in the telomere and oncogene promoter regions by benzimidazole‒carbazole ligands” (Eur J Med Chem, 2018).
Active and inactive are the calls of the source. No cut-off for these calls is given here.

Assays:
Quadruplex DNA [1] = assay: Binding affinity to human telomeric G-quadruplex DNA at 0.6 uM after 5 mins in presence of KCl by fluorescence spectroscopic method; assay type: nucleic-acid assay
Outline: (§1)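 Fluorescence titration at 25 °C with 0.6 µM ligand in 10 mM Tris-HCl pH 7.4, 100 mM KCl, 0.1 mM EDTA. Preformed G4 DNA was added stepwise, with 5 min incubation before each spectrum. Excitation 330 nm; emission 350–550 nm, slit 5 nm.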

Quadruplex DNA [2] = assay: Binding affinity to human c-Kit2 G-quadruplex DNA assessed as stabilization of parallel stranded topology after 5 mins in presence of KCl by CD spectroscopic method; assay type: nucleic-acid assay
Outline: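 CD spectra of 5 µM G4 DNA in 10 mM Tris-HCl pH 7.4, 100 mM KCl, 0.1 mM EDTA, with or without ligand. Mixtures were heated 95 °C for 5 min and slowly cooled to room temperature. Recorded 200–400 nm at 25 °C, 100 nm/min, 2 s response, 1 cm cell; average of three scans.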

Quadruplex DNA [3] = assay: Binding affinity to human telomeric G-quadruplex DNA assessed as change in melting temperature in presence of KCl by CD spectroscopic method; assay type: nucleic-acid assay
Outline: (§2)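 CD melting of 5 µM G4 DNA in 10 mM Tris-HCl pH 7.4, 25 mM KCl, 0.1 mM EDTA. Ligand was present during folding (heating, slow cooling). Spectra 200–400 nm over 20–96 °C in 2 °C steps, buffer blank subtracted. Tm was taken from normalized ellipticity at the positive maximum (262 nm for promoter G4s). ΔTm = ligand-bound minus DNA alone; average of two independent experiments.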

Quadruplex DNA [4] = assay: Binding affinity to human VEGF G-quadruplex DNA assessed as change in melting temperature in presence of KCl by CD spectroscopic method; assay type: nucleic-acid assay; outline: as §2
Quadruplex DNA [5] = assay: Displacement of thiazole orange from human VEGF G-quadruplex DNA after 5 mins in presence of KCl by fluorescence assay; assay type: nucleic-acid assay
Outline: (§3)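 Thiazole orange displacement from a G4 DNA–TO complex (1 µM TO + 0.5 µM G4 DNA) in 10 mM Tris-HCl pH 7.4, 100 mM KCl, 0.1 mM EDTA. Ligand was added in increasing steps, with 5 min incubation each. Fluorescence read at ex 501/em 531 nm; % displacement = 100 − (Ft/F0 × 100). DC50 is the ligand concentration giving 50% displacement, read from plots; average of two independent experiments.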

Quadruplex DNA [6] = assay: Binding affinity to human c-Kit1 G-quadruplex DNA assessed as change in melting temperature in presence of KCl by CD spectroscopic method; assay type: nucleic-acid assay; outline: as §2
Quadruplex DNA [7] = assay: Stabilization of c-Myc G-quadruplex DNA in human HeLa cells assessed as decrease in c-Myc mRNA level after 24 hrs by RT-PCR method; assay type: cell-based
Outline: (§4)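 HeLa cells exposed to increasing ligand concentrations (5 and 10 µM named) for 24 h, with DMSO-treated cells as control. Total RNA was extracted with TRI reagent and DNase I-treated. c-MYC and VEGF transcripts were quantified by qRT-PCR, normalized to GAPDH, and expressed as relative fold change.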

Quadruplex DNA [8] = assay: Stabilization of VEGF G-quadruplex DNA in human HeLa cells assessed as decrease in VEGF mRNA level at 5 uM after 24 hrs by RT-PCR method relative to control; assay type: cell-based; set-up: scale not given: the % may be the effect or the level left; outline: as §4
Quadruplex DNA [9] = assay: Binding affinity to human c-Kit2 G-quadruplex DNA at 0.6 uM after 5 mins in presence of KCl by fluorescence spectroscopic method; assay type: nucleic-acid assay; outline: as §1
Quadruplex DNA [10] = assay: Binding affinity to human VEGF G-quadruplex DNA at 0.6 uM after 5 mins in presence of KCl by fluorescence spectroscopic method; assay type: nucleic-acid assay; outline: as §1
Quadruplex DNA [11] = assay: Displacement of thiazole orange from human c-Myc G-quadruplex DNA after 5 mins in presence of KCl by fluorescence assay; assay type: nucleic-acid assay; outline: as §3
Quadruplex DNA [12] = assay: Stabilization of c-Myc G-quadruplex DNA in human HeLa cells assessed as decrease in c-Myc mRNA level at 5 uM after 24 hrs by RT-PCR method relative to control; assay type: cell-based; set-up: scale not given: the % may be the effect or the level left; outline: as §4
Quadruplex DNA [13] = assay: Binding affinity to human Bcl2 G-quadruplex DNA at 0.6 uM after 5 mins in presence of KCl by fluorescence spectroscopic method; assay type: nucleic-acid assay; outline: as §1

Activity (Quadruplex DNA [1]): Active
Activity (Quadruplex DNA [2]): Active
ΔTm (Quadruplex DNA [3]): 21.3 °C
ΔTm (Quadruplex DNA [4]): 11.3 °C
DC50 (Quadruplex DNA [5]): 780 nM
ΔTm (Quadruplex DNA [6]): 24.7 °C
Activity (Quadruplex DNA [9]): Active
Activity (Quadruplex DNA [10]): Active
DC50 (Quadruplex DNA [11]): 830 nM
Activity (Quadruplex DNA [13]): Active
SMILES: CN(C)CCCCn1c2ccc(-c3nc4ccc(N5CCN(CCO)CC5)cc4[nH]3)cc2c2cc(-c3nc4ccc(N5CCN(CCO)CC5)cc4[nH]3)ccc21
Activity (Quadruplex DNA [7]): Dose-dependent effect
Activity (Quadruplex DNA [8]): 44%
Activity (Quadruplex DNA [12]): 49%
